Test results as given in ChEMBL document CHEMBL1134494, “2-Amino-6-arylsulfonylbenzonitriles as non-nucleoside reverse transcriptase inhibitors of HIV-1” (J Med Chem, 2001).

These molecules were tested on Human immunodeficiency virus 1 (assay: Antiviral activity against HIV-1 infected human MT-4 cells.). Settings: Human immunodeficiency virus 1, MT4.
Format: functional, organism-based
Method in brief: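 HTLV-1-transformed MT4 cells were infected with HIV-1 strain 3B at 100× the amount giving a 50% drop in cell growth. They were cultured 5 days with a range of compound concentrations. IC50 is the concentration restoring 50% of infected-cell growth (cytopathic effect) relative to uninfected MT4 controls.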

Row | Compound | IC50 [µM]
1 | COc1cccc(Sc2cccc(N)c2C#N)c1 | 6
2 | Cc1cc(Cl)cc(Sc2cccc(N)c2C#N)c1 | 1.76
3 | Cc1cc(C)cc(Sc2cccc(N)c2C#N)c1 | 0.43
4 | Cc1cc(C)cc([S+]([O-])c2cccc(N)c2C#N)c1 (stereo not drawn) | 0.34
5 | N#Cc1cccc([S+]([O-])c2cccc(N)c2C#N)c1 (stereo not drawn) | 14.2
6 | Cc1ccc(S(=O)(=O)c2cccc(N)c2C#N)cc1 | 9.5
7 | N#Cc1cccc(S(=O)(=O)c2cccc(N)c2C#N)c1 | 2.4
8 | COc1ccc([S+]([O-])c2cccc(N)c2C#N)cc1 (stereo not drawn) | > 200
9 | N#Cc1ccc([S+]([O-])c2cccc(N)c2C#N)cc1 (stereo not drawn) | > 200
10 | N#Cc1c(N)cccc1S(=O)(=O)c1cc(Cl)ccc1Cl | 0.3
11 | COc1cccc(S(=O)(=O)c2cccc(N)c2C#N)c1 | 0.9

What follows are molecules tested on MT4 (assay: Cell culture cytotoxicity against MT-4 cells.). Settings: Homo sapiens.
Format: functional, cell-based
Method in brief: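 MT4 cells were exposed to compound in parallel with the 5-day HIV-1 strain 3B cytopathic-effect assay. Compound-induced cytotoxicity is reported as the cell culture cytotoxicity IC50 (CCIC50).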

Row | Compound | IC50 [µM]
12 | COc1cccc(Sc2cccc(N)c2C#N)c1 | > 200
13 | Cc1cc(Cl)cc(Sc2cccc(N)c2C#N)c1 | 16
14 | Cc1cc(C)cc(Sc2cccc(N)c2C#N)c1 | > 2
15 | Cc1cc(C)cc([S+]([O-])c2cccc(N)c2C#N)c1 (stereo not drawn) | 200
16 | N#Cc1cccc([S+]([O-])c2cccc(N)c2C#N)c1 (stereo not drawn) | > 200
17 | Cc1ccc(S(=O)(=O)c2cccc(N)c2C#N)cc1 | > 200
18 | N#Cc1cccc(S(=O)(=O)c2cccc(N)c2C#N)c1 | > 200
19 | COc1ccc([S+]([O-])c2cccc(N)c2C#N)cc1 (stereo not drawn) | > 200
20 | N#Cc1ccc([S+]([O-])c2cccc(N)c2C#N)cc1 (stereo not drawn) | > 200
21 | N#Cc1c(N)cccc1S(=O)(=O)c1cc(Cl)ccc1Cl | > 200
22 | COc1cccc(S(=O)(=O)c2cccc(N)c2C#N)c1 | > 200

What follows are molecules tested against Human immunodeficiency virus type 1 reverse transcriptase (Human immunodeficiency virus 1, UniProt Q72547) (assay: Inhibitory activity against HIV-1 reverse transcriptase). Settings: not given.
Method in brief: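 Recombinant HIV RT at 1 nM was combined with 40 nM Eu-chelate-labeled biotinylated DNA primer/RNA template and 100 nM Cy5-dUTP. Reactions were started with enzyme.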

Row | Compound | IC50 [µM]
23 | COc1cccc(Sc2cccc(N)c2C#N)c1 | 1.5
24 | Cc1cc(Cl)cc(Sc2cccc(N)c2C#N)c1 | 1.7
25 | Cc1cc(C)cc(Sc2cccc(N)c2C#N)c1 | 1.1
26 | Cc1cc(C)cc([S+]([O-])c2cccc(N)c2C#N)c1 (stereo not drawn) | 0.5
27 | N#Cc1cccc([S+]([O-])c2cccc(N)c2C#N)c1 (stereo not drawn) | > 15
28 | Cc1ccc(S(=O)(=O)c2cccc(N)c2C#N)cc1 | 7.3
29 | N#Cc1cccc(S(=O)(=O)c2cccc(N)c2C#N)c1 | 1.8
30 | COc1ccc([S+]([O-])c2cccc(N)c2C#N)cc1 (stereo not drawn) | > 20
31 | N#Cc1ccc([S+]([O-])c2cccc(N)c2C#N)cc1 (stereo not drawn) | > 23
32 | N#Cc1c(N)cccc1S(=O)(=O)c1cc(Cl)ccc1Cl | 0.3
33 | COc1cccc(S(=O)(=O)c2cccc(N)c2C#N)c1 | 0.6
